Measured values from different studies.
Each line is one published result; the experiments were not run side by side.
Target: Protein kinase C delta type (PRKCD, Homo sapiens, UniProt Q05655)

Compound | read-out | technique | concentration | remaining binding [%]
O=C(c1ccc(Nc2ncc(Cl)c(-c3cc4ccccc4s3)n2)cc1)N1CCC(N2CCCC2)CC1 | binding | competition with immobilised ligand | 1 µM | 32
CS(=O)(=O)N1CCCC(NC(=O)[C@H](CCC2CCCCC2)NC(=O)c2ccc(CNc3ncnc4c3nnn4-c3ccccc3)cc2)C1 (stereo partly drawn) | cell-free assay | competition with immobilised ligand | 0.1 µM | 80
CNC(=O)[C@@H]1CC[C@@H](n2c(-c3ccc4cnccc4c3)nc3ccc(C(=O)NCc4cccc(C(N)=O)c4)cc32)C1 | binding | competition with immobilised ligand | 1 µM | 81
O=C(NCC1CCOCC1)c1n[nH]cc1NC(=O)c1c(F)cccc1F | binding | competition with immobilised ligand | 1 µM | 100
COc1ccc2c(O[C@@H]3C[C@H]4C(=O)N[C@]5(C(=O)O)CC5/C=C\CCCCC[C@H](NC(=O)OC5CCCC5)C(=O)N4C3)cc(-c3csc(NC(=O)C(C)C)n3)nc2c1C (stereo partly drawn) | cell-free assay | competition with immobilised ligand | 1 µM | 84
F[C@@H]1CCN(c2nccc(-c3cnn4ncccc34)n2)C1 | binding |  | 1 µM | 100
C=CC(=O)N1CCC(C(=O)NCC(=O)N2CCN(c3nc(-c4cnc(N)nc4C(F)F)nc(N4CCOCC4)n3)CC2)CC1 | binding | competition with immobilised ligand | 1 µM | 100
O=C(NCc1ncc(C(F)(F)F)cc1Cl)c1ccc2c(c1)C1(CCS(=O)(=O)CC1)[C@@H](C1CC1)N2S(=O)(=O)c1ccc(F)cc1 | cell-free assay | competition with immobilised ligand | 1 µM | 100
O=C(c1ccc(Nc2nccc(-c3cc4ccccc4s3)n2)cc1)N1CCC(N2CCCC2)CC1 | binding | competition with immobilised ligand | 1 µM | 86
Cc1cnn2ncc(-c3ccnc(N(C)C)n3)c2c1 | binding |  | 1 µM | 100
CCN1CCN(Cc2ccc(C(=O)Nc3ccc(C)c(Oc4ccc5c(c4)CC(=O)N5)c3)cc2C(F)(F)F)CC1 | binding | competition with immobilised ligand | 1 µM | 96
Cc1cc(C)c(-n2ccn3nc(-c4cccnc4)cc23)cc1NC(=O)c1cc(C#N)cc(S(F)(F)(F)(F)F)c1 | cell-free assay | competition with immobilised ligand | 0.1 µM | 93.1
O=C(NCCCN1CCOCC1)c1ccc(Nc2nccc(-c3cc4ccccc4s3)n2)cc1 | binding | competition with immobilised ligand | 1 µM | 81
C[C@H]1CCN(c2nccc(-c3cnn4ncccc34)n2)C1 | binding |  | 1 µM | 100
COc1ncc2cc3ccccc3nc2c1C#N | cell-free assay | competition with immobilised ligand | 5 µM | 75
c1cnn2ncc(-c3ccnc(N4CCC45COC5)n3)c2c1 | binding |  | 1 µM | 100
O=C(Nc1cnc(Oc2ccc(F)cc2)nc1)N1CCc2ncccc2[C@@H]1c1ccc(F)cc1 | cell-free assay | competition with immobilised ligand | 1 µM | 87
N[C@@H]1CCN(c2nccc(-c3cnn4ncccc34)n2)C1 | binding |  | 1 µM | 96
COc1cnc(Nc2cccc(S(N)(=O)=O)c2)nc1N1CCN(c2ccccc2)C(=O)C1 | binding | competition with immobilised ligand | 1 µM | 100
CN(C)c1nccc(-c2cnn3ncccc23)n1 | binding |  | 1 µM | 100
C[C@H](c1ccnc(Nc2nc3ccc(-c4cc(N(C)C)ncn4)cc3[nH]2)c1)N1CCN(C(=O)CC(F)(F)F)CC1 | cell-free assay | competition with immobilised ligand | 0.1 µM | 100
